Assay results taken from PMC9394215 (Journal for Immunotherapy of Cancer, 2022).

Target: T1, human CD39 (Homo sapiens, UniProt P49961)
T1 sequence (P49961 1-510): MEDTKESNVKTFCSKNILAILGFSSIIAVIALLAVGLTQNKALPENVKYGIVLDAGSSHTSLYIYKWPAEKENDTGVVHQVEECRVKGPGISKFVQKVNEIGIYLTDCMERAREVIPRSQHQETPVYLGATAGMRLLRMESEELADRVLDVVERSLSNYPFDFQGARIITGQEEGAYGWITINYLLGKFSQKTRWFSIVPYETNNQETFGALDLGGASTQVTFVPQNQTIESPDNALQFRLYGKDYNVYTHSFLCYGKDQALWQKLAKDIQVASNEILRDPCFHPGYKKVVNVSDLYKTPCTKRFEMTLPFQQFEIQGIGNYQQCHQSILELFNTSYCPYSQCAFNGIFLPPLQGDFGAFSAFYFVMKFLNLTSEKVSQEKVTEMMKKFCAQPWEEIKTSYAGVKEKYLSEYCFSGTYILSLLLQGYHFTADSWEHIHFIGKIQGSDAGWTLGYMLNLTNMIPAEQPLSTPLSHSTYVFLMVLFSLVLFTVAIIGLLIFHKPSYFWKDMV
Type: biochemical
Conditions: for inhibition of CD39 (in words): library screen at 10 µM, figure 3
Summary of the method: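 CD39 came from human umbilical cord membranes (50.0 ng protein per well). Substrate was 50 µM ATP in 10 mM HEPES, 2 mM CaCl2, 1 mM MgCl2, pH 7.4, with ≤2% DMSO. Enzyme and test compound were preincubated 5 min at 37°C; reaction ran 15 min at 37°C. Malachite green/molybdate was added and A600 read after 20 min at 25°C, minus a heat-denatured enzyme blank. Screening was at 10 µM; curves spanned 0.1–300 µM; n=3.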

Row | SMILES | inhibition of CD39 (in words) | inhibition at 10 µM (read-out: inhibition of human CD39) [%]
1 | C[C@@H](Oc1cc(-c2cnn(C3CCNCC3)c2)cnc1N)c1c(Cl)ccc(F)c1Cl [critozinib, Crizotinib] | did not inhibit | –
2 | Cc1ccc(C(=O)Nc2ccc(CN3CCN(C)CC3)c(C(F)(F)F)c2)cc1C#Cc1cnc2cccnn12 [ponatinib, Ponatinib] | – | 33
3 | CCc1cc2c(cc1N1CCC(N3CCOCC3)CC1)C(C)(C)c1[nH]c3cc(C#N)ccc3c1C2=O [alectinib, Alectinib] | did not inhibit | –
